Legend:
[1] = system: HCT-116; assay: Antiproliferation activity against human HCT116 cells assessed as cell growth inhibition measured after 72 hrs by MTT assay; format: functional
Procedure, shortened: (§1)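 Cells grown in RPMI-1640 with 10% FBS at 37 °C, 5% CO2, seeded at 4−7 × 10³ cells/well and left to adhere overnight. Exposed to a range of concentrations for 72 h, then MTT (2.5 mg/mL stock) added for 4 h. Formazan dissolved in DMSO and absorbance read at 570 nm. GI50 taken as the concentration giving 50% growth inhibition, reported as mean ± SD of at least three independent experiments.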

[2] = system: A549; assay: Antiproliferation activity against human A549 cells assessed as cell growth inhibition measured after 72 hrs by MTT assay; format: functional; procedure, shortened: as §1
[3] = Cytotoxicity against human L02 cells assessed as assessed as cell growth inhibition measured after 72 hrs by MTT assay; format: cell-based
Procedure, shortened: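 LO2 normal liver cells cultured in RPMI-1640/10% FBS at 37 °C, 5% CO2 and seeded at 4−7 × 10³ cells/well. Graded concentrations applied for 72 h, then MTT readout at 570 nm. GI50 is the concentration giving 50% growth inhibition, mean ± SD of at least three independent experiments.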

[4] = biological target: Tubulin beta (Homo sapiens) (UniProt P68371+Q9H4B7+Q13509+P04350+Q3ZCM7+P07437+Q13885+Q9BVA1+Q9BUF5+A6NNZ2); assay: Inhibition of N,N'-Ethylenebis(iodoacetamide) binding to beta-tubulin in human HepG2 cells assessed as reduction in EBI/beta-tubulin adduct formation preincubated for 2 hrs followed by EBI addition and measured after 1.5 hrs by Western blot analysis; format: cell-based; conditions: dose microM 0.2-25, time 3.5 hrs
Procedure, shortened: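 HepG2 seeded 5 × 10⁵ cells/well, adhered overnight. […] Lysate protein (20 μg) run on 10% polyacrylamide gel on ice and transferred to PVDF. Probed with anti-β-tubulin 16 h at 4 °C, then HRP secondary. Chemiluminescence detection.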

[5] = system: HepG2; assay: Induction of cell cycle arrest in human HepG2 cells assessed as accumulation in G2/M phase at 20 nM incubated for 24 hrs by propidium iodide staining based flow cytometry (reference value: 12.59%); format: functional
[6] = system: HepG2; assay: Induction of cell cycle arrest in human HepG2 cells assessed as accumulation in G2/M phase incubated for 24 hrs by propidium iodide staining based flow cytometry; format: functional; conditions: dose nM 5-20, time 24.0 hrs
[7] = system: HepG2; assay: Induction of apoptosis in human HepG2 cells assessed as early apoptotic cells at 5 nM incubated for 12 hrs by Annexin V-PE and 7-AAD staining based flow cytometry (reference value: 4.52%); format: functional
Procedure, shortened: (§2)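 HepG2 cells seeded at 3 × 10⁵ cells/well, adhered overnight, exposed at 5, 10 or 20 nM for 12 or 24 h. Harvested into Annexin V binding buffer and stained with annexin V-PE and 7-AAD for 15 min at room temperature in the dark, then analysed by flow cytometry. Gates: live (−/−), early apoptotic (+/−), late apoptotic (+/+), necrotic (−/+).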

[8] = system: HepG2; assay: Induction of apoptosis in human HepG2 cells assessed as necrotic cells at 10 nM incubated for 12 hrs by Annexin V-PE and 7-AAD staining based flow cytometry (reference value: 0.55 %); format: functional; procedure, shortened: as §2
[9] = system: HepG2; assay: Induction of apoptosis in human HepG2 cells assessed as early apoptotic cells at 10 nM incubated for 12 hrs by Annexin V-PE and 7-AAD staining based flow cytometry (reference value: 4.52%); format: functional; procedure, shortened: as §2
[10] = system: HepG2; assay: Induction of apoptosis in human HepG2 cells assessed as live cells at 20 nM incubated for 12 hrs by Annexin V-PE and 7-AAD staining based flow cytometry (reference value: 92.1%); format: functional; procedure, shortened: as §2
[11] = system: HepG2; assay: Induction of apoptosis in human HepG2 cells assessed as necrotic cells at 10 nM incubated for 24 hrs by Annexin V-PE and 7-AAD staining based flow cytometry (reference value: 0.34 %); format: functional; procedure, shortened: as §2
[12] = system: HepG2; assay: Induction of apoptosis in human HepG2 cells assessed as late apoptotic cells at 10 nM incubated for 24 hrs by Annexin V-PE and 7-AAD staining based flow cytometry (reference value: 2.33 %); format: functional; procedure, shortened: as §2
[13] = system: HepG2; assay: Induction of apoptosis in human HepG2 cells assessed as live cells at 10 nM incubated for 24 hrs by Annexin V-PE and 7-AAD staining based flow cytometry (reference value: 93.2%); format: functional; procedure, shortened: as §2
[14] = system: HepG2; assay: Induction of apoptosis in human HepG2 cells assessed as necrotic cells at 20 nM incubated for 24 hrs by Annexin V-PE and 7-AAD staining based flow cytometry (reference value: 0.34 %); format: functional; procedure, shortened: as §2
[15] = Aqueous solubility of compound in DMSO at pH 7.4 by HPLC analysis; format: physicochemical; conditions: aqueous medium
Procedure, shortened: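 Solubility measured at pH 7.4. DMSO stock (10 mg/mL) diluted in methanol to five levels to build an HPLC peak-area standard curve. Compound added to 1 mL buffer to make a saturated solution, and the peak area of that solution analysed by HPLC on a C18 column. Solubility calculated from the standard curve.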

[16] = Lipophilicity, log P of the compound in DMSO and n-octanol at pH 7.4 incubated for 10 hrs under stirred condition by HPLC analysis; format: physicochemical; conditions: n-octanol / aqueous phase pH 7.4, pH 7.4
Procedure, shortened: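 Partition between n-octanol and water: mixture stirred at room temperature for 10 h, then left at 4 °C overnight. Each phase analysed separately by HPLC on a C18 column. Log P taken from the ratio of peak areas in n-octanol and water.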

[17] = Toxicity in Balb/c nude mouse xenografted with human HepG2 cells assessed as change in body weight at 5 mg/kg, iv administered every 2 days for 21 days (reference value: 7.8 % ); format: organism-based; conditions: in vivo, 504 h, time 21 day
[18] = system: HepG2; assay: Antitumor activity against human HepG2 cells xenografted in Balb/c nude mouse assessed as reduction in tumor volume at 5 mg/kg, iv administered every 2 days for 21 days and measured at 3 days interval during compound dosing; format: functional; design: scale not given: the % may be the effect or the level left; conditions: time 21 day
Procedure, shortened: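 Nude mice received 200 μL PBS containing HepG2 at 1 × 10⁷ cells/mL subcutaneously in the right armpit. Randomised at 90 mm³ tumour volume, five per group. Compound given iv as a 2.0 mg/mL solution in distilled water, 5 or 10 mg/kg every two days for 21 days, with a water vehicle group. Tumour volume (L × W²/2) and body weight recorded every 3 days. Inhibition = (1 − RTV treated/RTV vehicle) × 100%.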

[19] = Selectivity index, ratio of GI50 for cytotoxicity against human L02 cells to GI50 for antiproliferation activity against human HepG2 cells assessed as cell growth inhibition measured after 72 hrs by MTT assay; format: toxicity, cell-based; conditions: L02 cells and HepG2 cells, read-out: RatioGI50
Procedure, shortened: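 MTT assay: cells seeded 4–7 × 10³/well, adhered overnight, exposed to a concentration series for 72 h. MTT (2.5 mg/mL stock) added for 4 h, crystals dissolved in DMSO, absorbance read at 570 nm. GI50 is mean ± SD of ≥3 independent experiments. Selectivity = GI50 on normal LO2 / GI50 on HepG2. Resistance fold = GI50 on resistant cells / GI50 on sensitive cells.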

- GI50 [1]: 2.4 nM
- GI50 [2]: 3.7 nM
- inhibition [4]: Dose-dependent effect
- solubility [15]: > 1000 µg/mL
- logD at 10 h [16]: 1.7
Structure (SMILES): CCOc1cccc(Nc2nn(C)c3c2Cc2cc(OCC)c(OCCCN)cc2-3)c1
- GI50 at 72 h [3]: 284 nM
- Activity [5]: 88.46%
- Activity [6]: Dose-dependent effect
- Activity [7]: 5.66%
- Activity [8]: 0.92%
- Activity [9]: 9.58%
- Activity [10]: 77.7%
- Activity [11]: 0.61%
- Activity [12]: 7.19%
- Activity [13]: 75.5%
- Activity [14]: 0.71%
- Activity [17]: 8.4%
- Activity [18]: 54%
- selectivity ratio at 72 h [19]: 118

Reference: ChEMBL document CHEMBL4699650, “SAR Investigation and Discovery of Water-Soluble 1-Methyl-1,4-dihydroindeno[1,2-c]pyrazoles as Potent Tubulin Polymerization Inhibitors” (J Med Chem, 2020)
